# Results: ChEMBL document CHEMBL3045596, “Synthesis and herbicidal activity of 12-(aryloxyacyloxyimino)-1,15-pentadecanlactone derivatives” (J Agric Food Chem, 2009)
# Tested on: Lolium arundinaceum
# Test: Herbicidal activity against Festuca arundinacea assessed as plant dead at 25 to 32 degC measured after 7 days
# Type: functional, organism-based
# Conditions: L., 168 h
# Procedure, shortened: (§1)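 Seedlings grown at 25-32 °C for about 7 days, then thinned to thirty plants per cup at the two-leaf stage. Emulsion (1 mL per cup) applied by Potter spray tower, after which plants were kept at 25-32 °C. Three replicates per concentration.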
row,Structure (SMILES),EC50 [mg/L]
1,O=C1CCCCCCCCCCC(=NOC(=O)COc2ccc(Cl)cc2Cl)CCCO1,50.2

# Tested on: Oryza sativa
# Test: Herbicidal activity against Oryza sativa (rice) assessed as plant dead at 25 to 32 degC measured after 7 days
# Type: functional, organism-based
# Conditions: 168 h
# Procedure, shortened: as §1
row,Structure (SMILES),EC50 [mg/L]
1,O=C1CCCCCCCCCCC(=NOC(=O)COc2ccc(Cl)cc2Cl)CCCO1,2.5

# Tested on: Zea mays
# Test: Herbicidal activity against Zea mays (maize) assessed as plant dead at 25 to 32 degC measured after 7 days
# Type: functional, organism-based
# Conditions: 168 h
# Procedure, shortened: as §1
row,Structure (SMILES),EC50 [mg/L]
1,O=C1CCCCCCCCCCC(=NOC(=O)COc2ccc(Cl)cc2Cl)CCCO1,0.3

# Tested on: Triticum aestivum
# Test: Herbicidal activity against Triticum aestivum L. (wheat) assessed as plant dead at 25 to 32 degC measured after 7 days
# Type: functional, organism-based
# Conditions: 168 h
# Procedure, shortened: as §1
row,Structure (SMILES),EC50 [mg/L]
1,O=C1CCCCCCCCCCC(=NOC(=O)COc2ccc(Cl)cc2Cl)CCCO1,38.4

# Tested on: Glycine max
# Test: Herbicidal activity against Glycine max (soybean) assessed as plant dead at 25 to 32 degC measured after 7 days
# Type: functional, organism-based
# Conditions: 168 h
# Procedure, shortened: as §1
row,Structure (SMILES),EC50 [mg/L]
1,O=C1CCCCCCCCCCC(=NOC(=O)COc2ccc(Cl)cc2Cl)CCCO1,14.4

# Tested on: Vigna radiata var. radiata
# Test: Herbicidal activity against Vigna radiata var. radiata assessed as plant dead at 25 to 32 degC measured after 7 days
# Type: functional, organism-based
# Conditions: 168 h
# Procedure, shortened: as §1
row,Structure (SMILES),EC50 [mg/L]
1,O=C1CCCCCCCCCCC(=NOC(=O)COc2ccc(Cl)cc2Cl)CCCO1,2.8

# Tested on: Cucumis sativus
# Test: Herbicidal activity against Cucumis sativus (cucumber) assessed as plant dead at 25 to 32 degC measured after 7 days
# Type: functional, organism-based
# Conditions: 168 h
# Procedure, shortened: as §1
row,Structure (SMILES),EC50 [mg/L]
1,O=C1CCCCCCCCCCC(=NOC(=O)COc2ccc(Cl)cc2Cl)CCCO1,1.5

# Tested on: Amaranthus tricolor
# Test: Herbicidal activity against Amaranthus tricolor assessed as plant dead at 25 to 32 degC measured after 7 days
# Type: functional, organism-based
# Conditions: 168 h
# Procedure, shortened: as §1
row,Structure (SMILES),EC50 [mg/L]
1,CC1CCC(=NOC(=O)C(C)Oc2ccc(Cl)cc2)CCCCCCCCCCC(=O)O1 (stereo unspecified),4.8
2,Cc1cc(Cl)ccc1OCC(=O)O/N=C1/CCCCCCCCCCC(=O)OCCC1,18.2
3,CC(Oc1ccccc1)C(=O)ON=C1CCCCCCCCCCC(=O)OCCC1 (stereo unspecified),22.4
4,Cc1cc(Cl)ccc1OCC(=O)O/N=C1\CCCCCCCCCCC(=O)OCCC1,18.3
5,CC1CCC(=NOC(=O)COc2ccc(Cl)cc2Cl)CCCCCCCCCCC(=O)O1 (stereo unspecified),8.2
6,Cc1cccc(OC(C)C(=O)ON=C2CCCCCCCCCCC(=O)OCCC2)c1C (stereo unspecified),49.6
7,O=C1CCCCCCCCCCC(=NOC(=O)COc2ccccc2Cl)CCCO1,30.6
8,Cc1ccc(OCC(=O)ON=C2CCCCCCCCCCC(=O)OCCC2)cc1C,55.4
9,O=C1CCCCCCCCCC/C(=N\OC(=O)COc2ccc(Br)cc2Cl)CCCO1,14.4
10,CC1CCC(=NOC(=O)COc2ccc(Br)cc2Cl)CCCCCCCCCCC(=O)O1 (stereo unspecified),14.4
11,Cc1ccccc1OCC(=O)ON=C1CCCCCCCCCCC(=O)OCCC1,117
12,Cc1cc(OCC(=O)ON=C2CCCCCCCCCCC(=O)OC(C)CC2)ccc1Cl (stereo unspecified),3.4
13,Cc1ccc(OCC(=O)ON=C2CCCCCCCCCCC(=O)OCCC2)cc1,55.4
14,O=C1CCCCCCCCCC/C(=N\OC(=O)COc2ccc(Cl)cc2)CCCO1,15.7
15,Cc1cc(OC(C)C(=O)ON=C2CCCCCCCCCCC(=O)OCCC2)ccc1Cl (stereo unspecified),9.5
16,CC(C)(Oc1ccccc1)C(=O)ON=C1CCCCCCCCCCC(=O)OCCC1,34.6
17,Cc1ccc(OC(C)(C)C(=O)ON=C2CCCCCCCCCCC(=O)OCCC2)cc1,55.4
18,O=C1CCCCCCCCCCC(=NOC(=O)COc2ccccc2)CCCO1,73.2
19,O=C1CCCCCCCCCCC(=NOC(=O)COc2ccc(Cl)cc2Cl)CCCO1,7.7
20,Cc1cc(Cl)ccc1OCC(=O)ON=C1CCCCCCCCCCC(=O)OC(C)CC1 (stereo unspecified),8

row,Structure (SMILES),EC50 [mg/L]
1,Cc1cccc(OCC(=O)ON=C2CCCCCCCCCCC(=O)OCCC2)c1C,52.4
2,COC(=O)c1ccccc1S(=O)(=O)NC(=O)N(C)c1nc(C)nc(OC)n1 [TRIBENURON METHYL],22.4
3,CC(Oc1ccc(Cl)cc1)C(=O)ON=C1CCCCCCCCCCC(=O)OCCC1 (stereo unspecified),17.8
4,COc1ccc(OCC(=O)ON=C2CCCCCCCCCCC(=O)OCCC2)cc1,48.8
5,"O=C(O)COc1ccc(Cl)cc1Cl [2,4-DICHLOROPHENOXYACETIC ACID]",117
6,Cc1ccc(OC(C)C(=O)ON=C2CCCCCCCCCCC(=O)OCCC2)cc1 (stereo unspecified),35.9
7,Cc1cc(Cl)ccc1OCC(=O)ON=C1CCCCCCCCCCC(=O)OCCC1,19.6
8,CC(Oc1ccccc1Cl)C(=O)ON=C1CCCCCCCCCCC(=O)OCCC1 (stereo unspecified),18
9,CC(C)(Oc1ccc(Cl)cc1)C(=O)ON=C1CCCCCCCCCCC(=O)OCCC1,46.5
10,O=C1CCCCCCCCCCC(=NOC(=O)COc2ccc(Cl)cc2)CCCO1,18.2
11,Cc1cc(OC(C)(C)C(=O)ON=C2CCCCCCCCCCC(=O)OCCC2)ccc1Cl,50.1
12,CC(Oc1cccc(Cl)c1)C(=O)ON=C1CCCCCCCCCCC(=O)OCCC1 (stereo unspecified),25.1
13,O=C1CCCCCCCCCC/C(=N/OC(=O)COc2ccc(Br)cc2Cl)CCCO1,14.7
14,O=C1CCCCCCCCCCC(=NOC(=O)COc2cccc([N+](=O)[O-])c2)CCCO1,80.9
15,O=C1CCCCCCCCCCC(=NOC(=O)COc2cccc(Cl)c2)CCCO1,23.8
16,CC(Oc1ccc(Cl)cc1Cl)C(=O)ON=C1CCCCCCCCCCC(=O)OCCC1 (stereo unspecified),13.5
17,O=C1CCCCCCCCCC/C(=N/OC(=O)COc2ccc(Cl)cc2)CCCO1,16.3
18,CC1CCC(=NOC(=O)COc2ccc(Cl)cc2)CCCCCCCCCCC(=O)O1 (stereo unspecified),12.4
19,O=C1CCCCCCCCCCC(=NOC(=O)COc2ccc(Br)cc2Cl)CCCO1,16.9
